Legend:
[1] = Metabolic profile of [6]-shogaol in mouse liver microsomes; assay type: in vitro ADME, CD-1 mouse; conditions: mouse liver microsomes 0.5 mg/mL, [6]-shogaol 50 µM, 30 min
Procedure, shortened: (§1)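 Microsomes in 100 mM potassium phosphate buffer with an NADPH-regenerating system were preincubated 5 min at 37°C. Reaction was started with test compound (DMSO, final ≤1% v/v) and run 30 min at 37°C, then stopped with an equal volume of ice-cold acetonitrile containing 2% acetic acid. After centrifugation at 13,000g for 10 min, supernatant went to C18 HPLC with electrochemical array detection, read at the 300 mV channel.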

[2] = Metabolic profile of [6]-shogaol in dog liver microsomes; assay type: in vitro ADME, beagle dog; conditions: dog liver microsomes 0.5 mg/mL, [6]-shogaol 50 µM, 30 min
Procedure, shortened: as §1

[3] = Metabolic profile of [6]-shogaol in human liver microsomes; assay type: in vitro ADME; conditions: human liver microsomes 0.5 mg/mL, [6]-shogaol 50 µM, 30 min
[4] = Metabolic profile of [6]-shogaol in rat liver microsomes; assay type: in vitro ADME, Sprague-Dawley rat; conditions: rat liver microsomes 0.5 mg/mL, [6]-shogaol 50 µM, 30 min
Procedure, shortened: as §1

[5] = Metabolic profile of [6]-shogaol in monkey liver microsomes; assay type: in vitro ADME, cynomolgus monkey; conditions: monkey liver microsomes 0.5 mg/mL, [6]-shogaol 50 µM, 30 min
Procedure, shortened: as §1

[6] = test system: H-1299 human lung cancer cells; test: MTT growth inhibition, human lung cancer cells; assay type: cell-based; conditions: read-out: IC50, cell viability (MTT); H-1299, 24 hours, 0 to 80 µM
[7] = test system: HCT-116 human colon cancer cells; test: Induction of apoptosis; assay type: cell-based; conditions: HCT-116, 10 µM compound, 24 hours
Procedure, shortened: (§2)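 Cells in McCoy's 5A with 10% FBS, 1% penicillin/streptomycin and 1% glutamine were seeded at 5000 cells/well and allowed to attach overnight at 37°C. They were then exposed to test compound in DMSO, diluted in medium, for 24 h. Lysates were spun at 300 g for 10 min and run in a histone–DNA sandwich ELISA (anti-histone-biotin/anti-DNA-POD, 2 h RT; ABTS 15 min; A430). Triplicate; fold over DMSO control, mean ± SD.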

[8] = test system: HCT-116 human colon cancer cells; test: MTT growth inhibition, human colon cancer cells; assay type: cell-based; conditions: read-out: IC50, cell viability (MTT); HCT-116, 24 hours, 0 to 80 µM
[9] = test system: H-1299 human lung cancer cells; test: Induction of apoptosis; assay type: cell-based; conditions: H-1299, 10 µM compound, 24 hours
Procedure, shortened: as §2

[10] = Kinetic study of [6]-shogaol metabolism to M6 in mouse liver microsomes; assay type: in vitro ADME, CD-1 mouse; conditions: mouse liver microsomes 0.1 mg/mL, [6]-shogaol 7.8 to 2000 µM, 30 min
[11] = Kinetic study of [6]-shogaol metabolism to M6 in human liver microsomes; assay type: in vitro ADME; conditions: probe [6]-shogaol (substrate)
[12] = Kinetic study of [6]-shogaol metabolism to M6 in dog liver microsomes; assay type: in vitro ADME, beagle dog; conditions: dog liver microsomes 0.1 mg/mL, [6]-shogaol 7.8 to 2000 µM, 30 min

| Structure (SMILES) | Relative abundance of metabolite formed from [6]-shogaol [1] | Relative abundance of metabolite formed from [6]-shogaol [2] | Relative abundance of metabolite formed from [6]-shogaol [3] | Relative abundance of metabolite formed from [6]-shogaol [4] | Relative abundance of metabolite formed from [6]-shogaol [5] | IC50 [6] [µM] | IC50 [8] [µM] | Km at 30 min [11] [µM] | Induction of apoptosis compared to DMSO control [7] [fold] | Induction of apoptosis compared to DMSO control [9] [fold] | Vmax of M6 formation [10] | Vmax of M6 formation [12] |
| --- | --- | --- | --- | --- | --- | --- | --- | --- | --- | --- | --- | --- |
| CCCCC/C=C/C(=O)/C=C/c1ccc(O)c(OC)c1 [M14, (1E, 4E)-1-(4'-hydroxy-3'-methoxyphenyl)-deca-1,4-dien-3-one] | minor | minor | smallest amount | minor | major metabolite |  |  |  |  |  |  |  |
| CCCCCCCC(=O)/C=C/c1ccc(O)c(OC)c1 [M15, (E)-1-(4'-hydroxy-3'-methoxyphenyl)-dec-1-en-3-one] | very minor | abundant | very minor | very minor | abundant |  |  |  |  |  |  |  |
| CCCCCC=CC(O)CCc1ccc(O)c(OC)c1 (stereo not drawn) [M6, 1-(4'-hydroxy-3'-methoxyphenyl)-4-decen-3-ol] | dominant peak | intermediate relative amount | intermediate relative amount | dominant peak | minor metabolite |  |  | 45.6 |  |  | 4.10 +/− 0.19 nanomoles per minute per milligram liver microsomes | 7.33 +/− 0.43 nanomoles per minute per milligram liver microsomes |

Further lines, with some results ahead:

| Relative abundance of metabolite formed from [6]-shogaol [1] | Relative abundance of metabolite formed from [6]-shogaol [2] | Relative abundance of metabolite formed from [6]-shogaol [3] | Relative abundance of metabolite formed from [6]-shogaol [4] | Relative abundance of metabolite formed from [6]-shogaol [5] | IC50 [6] [µM] | IC50 [8] [µM] | Km at 30 min [11] [µM] | Structure (SMILES) | Induction of apoptosis compared to DMSO control [7] [fold] | Induction of apoptosis compared to DMSO control [9] [fold] | Vmax of M6 formation [10] | Vmax of M6 formation [12] |
| --- | --- | --- | --- | --- | --- | --- | --- | --- | --- | --- | --- | --- |
|  |  |  |  |  | 17.3 | 19.9 |  | CCCCC/C=C/C(=O)CCc1ccc(O)c(OC)c1 [[6]-shogaol] | 1 | ~2 |  |  |
| minute amounts | very minor product | major product | very minor product | minute amounts |  |  |  | CCCCCCCC(=O)CCc1ccc(O)c(OC)c1 [M11, 1-(4'-hydroxy-3'-methoxyphenyl)-decan-3-one] |  |  |  |  |

Reference: paper PMC3815528 (Molecular nutrition & food research, 2013)
